Each structure is given as a SMILES string. Active and inactive are the calls of the source.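 How the source made its calls, unless noted: active means viability loss from added drug above about 55%, and viability with drug at most 40%, in both replicates (limit read from the data, passing the limit was not always enough); inconclusive means both conditions met in only one replicate; inactive means neither replicate meets both conditions.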

A short description of test [1]: Her2 expression decrease, cell viability multiplex – SKBR3 breast tumor cells, AlphaScreen, ATP viability, primary screen (AID 461;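 active means Her2 level under about 52% in both replicate screens, with viability over 70% of control, limit read from the data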;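 on Her2 level: lower value means less Her2 protein in the cells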;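 on viability: percent of carrier control wells set as 100% viability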). As to conditions: SKBR3 Her2 protein level, 18-24 h, measured here: SKBR3 viability, ATP luminescence, at 10 µM. For orientation: Bead proximity is the source of the signal in Alpha formats.
Test [2] has as its target Receptor tyrosine-protein kinase erbB-2 (Homo sapiens) (UniProt P04626). The description is as above. As to conditions: 18-24 h, at 10 µM, stronger effect = lower value.
Test [3] is described as follows: reduced viability of SK-BR-3 breast cancer cells – cell-based, 24 h, human, pilot screen (AID 572;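 active means viability at or below 10% of carrier control in both of two separate runs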;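 further: compound exposure lasted between 18 and 24 h rather than exactly 24 h; 100% = carrier-treated control wells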). As to conditions: SK-BR-3 viability, CellTiter-Glo luminescence, at 10 µM, stronger effect = lower value. (ATP-based viability assays read luminescence as a measure of living cells.)
Test [4] can be described thus: HUVEC growth inhibition – cell-based, human, primary screen (AID 575;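 active means viability at or below 30% in both replicate assays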;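 further: 100% = median of untreated cell wells with 0.1% DMSO on each plate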). The following applies: HUVEC proliferation, CellTiter-Glo luminescence, 72 h; at 10 µM; stronger effect = lower value. The method in brief: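 Assay system: primary human umbilical vein endothelial cells / Buffer or medium: endothelial basal medium with 2% FBS plus growth supplements / Compound dosing: one dose, 10 µM final, 0.1% DMSO / Timing: 72 h treatment at 37 °C / Signal: CTG luminescence / Benchmarks: 32 DMSO-only cell-control wells (high), 32 MePR drug-control wells (low) per plate / Plate: collagen-coated 384-well format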

Test [5] in a line: H69AR cell proliferation blockers – human, duplicate replicates, primary screen (AID 580;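 active means viability at or under a set limit in both replicates, limit being median viability minus 3 SD, cut at about 48% in these data, passing the limit was not always enough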;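 further: 100% = mean luminescence of untreated wells and 0% = no signal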). The following applies: H69AR lung tumor cells viability, ATP luminescence, 72 h; at 10 µM; stronger effect = lower value.
Test [6] is described as follows: MRP1 drug-resistance reversers in H69AR cells – cell-based, doxorubicin co-treatment, pilot screen (AID 601). The following applies: CellTiter-Glo, 72 h, at 10 µM; for differential viability (reversal): stronger effect = higher value.
The nature of test [7]: yeast transport mutant growth inhibition pilot in 384-well plates, post-Golgi transport modulator project (AID 636; in the data active means inhibition above about 31%). The following applies: absorbance 615 nm, about 18 h, stronger effect = higher value.
A short description of test [8]: growth suppression of yeast trafficking mutant, preliminary HTS, modulators of trafficking downstream of Golgi apparatus project, 1536-format plate, OD 615 nm (AID 637; in the data active means inhibition above about 30%). As to conditions: yeast transport mutant growth, absorbance 615 nm, 18 h; stronger effect = higher value.
The mark [9] stands for this setting: H69AR cells + 2 uM doxorubicin, measured here: viability with 2 uM doxorubicin, stronger effect = lower value.
The mark [10] stands for this setting: H69AR cells, compound alone cytotoxicity.

Chain of Receptor tyrosine-protein kinase erbB-2 (Homo sapiens) (P04626 whole entry, looked up): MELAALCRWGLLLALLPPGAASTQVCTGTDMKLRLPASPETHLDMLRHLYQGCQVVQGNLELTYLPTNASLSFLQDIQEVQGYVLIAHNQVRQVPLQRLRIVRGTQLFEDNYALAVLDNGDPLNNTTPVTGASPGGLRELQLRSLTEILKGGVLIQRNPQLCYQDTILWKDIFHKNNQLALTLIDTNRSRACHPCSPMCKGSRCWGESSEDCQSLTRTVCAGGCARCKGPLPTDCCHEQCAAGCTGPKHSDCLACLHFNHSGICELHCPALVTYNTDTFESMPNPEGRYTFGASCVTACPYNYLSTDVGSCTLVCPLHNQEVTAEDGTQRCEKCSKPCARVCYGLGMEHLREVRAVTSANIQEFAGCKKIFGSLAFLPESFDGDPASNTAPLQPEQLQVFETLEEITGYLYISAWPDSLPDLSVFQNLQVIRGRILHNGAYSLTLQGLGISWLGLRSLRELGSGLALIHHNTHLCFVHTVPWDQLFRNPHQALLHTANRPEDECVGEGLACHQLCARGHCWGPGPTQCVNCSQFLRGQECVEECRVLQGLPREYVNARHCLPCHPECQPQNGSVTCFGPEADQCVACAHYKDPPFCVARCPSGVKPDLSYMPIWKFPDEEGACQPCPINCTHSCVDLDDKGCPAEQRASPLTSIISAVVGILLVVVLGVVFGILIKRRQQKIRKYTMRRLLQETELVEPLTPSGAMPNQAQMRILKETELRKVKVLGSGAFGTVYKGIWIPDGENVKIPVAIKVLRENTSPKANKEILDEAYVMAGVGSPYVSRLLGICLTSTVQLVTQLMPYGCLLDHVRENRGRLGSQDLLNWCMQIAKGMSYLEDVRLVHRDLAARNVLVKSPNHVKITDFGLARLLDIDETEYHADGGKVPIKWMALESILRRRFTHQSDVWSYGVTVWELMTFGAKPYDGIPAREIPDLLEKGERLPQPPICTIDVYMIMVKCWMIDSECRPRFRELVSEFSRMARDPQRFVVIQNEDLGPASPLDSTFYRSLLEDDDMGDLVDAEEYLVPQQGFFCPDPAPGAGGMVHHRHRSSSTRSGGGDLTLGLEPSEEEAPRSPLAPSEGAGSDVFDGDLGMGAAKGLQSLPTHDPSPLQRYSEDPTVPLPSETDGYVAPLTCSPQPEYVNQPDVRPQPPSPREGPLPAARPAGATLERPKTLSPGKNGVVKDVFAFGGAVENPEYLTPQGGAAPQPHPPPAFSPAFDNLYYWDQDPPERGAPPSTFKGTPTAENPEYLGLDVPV

For the compound `COc1ccc(C2(C(=O)Nc3c(C)n(C)n(-c4ccccc4)c3=O)CCCC2)cc1OC`, the viability was 94% in test [1]; 94% (inactive) in test [3]; 98.5% (inactive) in test [4]; 106% (inactive) in test [5]; 84.1% in test [6] (setting [9]); 106% in test [6] (setting [10]). In test [2], the Her2 level was 91.5% (inactive). In addition, the differential viability (reversal) in test [6] (H69AR cells + 2 uM doxorubicin) was 21.9% (inactive). The inhibition in test [7] is -2.4% (inactive); in test [8] it was 1.43% (inactive).

Take `O=C(CSc1nnc(-c2cnccn2)n1Cc1ccco1)c1ccc(Cl)cc1`: the viability in test [1] was 90%; in test [3], 90% (inactive); in test [4], 105% (inactive); in test [5], 80.7% (inactive); in test [6] (setting [9]), 83.5%; in test [6] (setting [10]) it was 80.7%. In test [2], the Her2 level was 81% (inactive). The differential viability (reversal) in test [6] (H69AR cells + 2 uM doxorubicin) is -2.83% (inactive). Also, the results for the inhibition in test [7] and in test [8] were -0.78% (inactive) and 6.5% (inactive), respectively.

`CC(C)(C)N=C1NC(=NC(C)(C)C)c2ccccc21`: the viability in test [1] was 77%; in test [3], 77% (inactive); in test [4], 86% (inactive); in test [5] it was 69.3% (inactive); in test [6] (setting [9]), 80.8%; in test [6] (setting [10]) it was 69.3%. For the same compound, the Her2 level in test [2] is 86% (inactive). In addition, in test [6] (H69AR cells + 2 uM doxorubicin), the differential viability (reversal) was -11.5% (inactive). The inhibition is 0.92% (inactive) in test [7] and -7.64% (inactive) in test [8].

Consider `COCCCNC(=O)CSc1nc2ccc(N3CCOCC3)cc2c(=O)n1CCc1ccccc1`, for which the viability in test [1] is 104%; in test [3], 104% (inactive); in test [4], 70.3% (inactive); in test [5], 94.9% (inactive); in test [6] (setting [9]), 99.9%; in test [6] (setting [10]) it was 94.9%. In addition, the Her2 level in test [2] is 87% (inactive). The differential viability (reversal) in test [6] (H69AR cells + 2 uM doxorubicin) was -5.04% (inactive). Further, the inhibition is -2.73% (inactive) in test [7] and -0.48% (inactive) in test [8].

For the compound `Cc1cc2c(c(=O)o1)C(C13C=CC(CC1)C3)C(C#N)=C(N)O2` (stereo not given), the viability in test [1] was 124%; in test [3], 124% (inactive); in test [4], 90.1% (inactive); in test [5], 99.8% (inactive); in test [6] (setting [9]), 86.6%; in test [6] (setting [10]) it was 99.8%. In addition, in test [2], the Her2 level is 94.5% (inactive). For the same compound, in test [6] (H69AR cells + 2 uM doxorubicin), the differential viability (reversal) is 13.2% (inactive). For the same compound, the inhibition in test [7] was -6.4% (inactive); in test [8] it was -5.97% (inactive).

With `Cc1nc2sc3c(c2c(=O)o1)CCC3`, the viability in test [1] was 110%; in test [3], 110% (inactive); in test [4], 84.3% (inactive); in test [5], 88.1% (inactive); in test [6] (setting [9]), 102%; in test [6] (setting [10]), 88.1%. For the same compound, the Her2 level in test [2] is 80.5% (inactive). Moreover, the differential viability (reversal) in test [6] (H69AR cells + 2 uM doxorubicin) is -14.3% (inactive). For the same compound, the inhibition is -3.42% (inactive) in test [7] and 6.89% (inactive) in test [8].

As to `Cc1nnc(NC(=O)CSc2nnc(-c3ccc(S(=O)(=O)N4CCCC4)cc3)n2C)s1`, the viability was 93% in test [1]; 93% (inactive) in test [3]; 104% (inactive) in test [4]; 99% (inactive) in test [5]; 92.6% in test [6] (setting [9]); 99% in test [6] (setting [10]). The Her2 level in test [2] is 88.5% (inactive). For the same compound, the differential viability (reversal) in test [6] (H69AR cells + 2 uM doxorubicin) is 6.45% (inactive). Besides, the inhibition was -2.8% (inactive) in test [7] and -2.1% (inactive) in test [8].

Turning to `C/C(=C\C(=O)c1ccc(F)cc1)Nc1ccc(N2CCOCC2)cc1`, the viability in test [1] was 89.5%; in test [3] it was 89.5% (inactive); in test [4], 114% (inactive); in test [5], 90.9% (inactive); in test [6] (setting [9]), 89.1%; in test [6] (setting [10]), 90.9%. For the same compound, the Her2 level in test [2] is 97% (inactive). The differential viability (reversal) in test [6] (H69AR cells + 2 uM doxorubicin) is 1.85% (inactive). Besides, the inhibition in test [7] was -4.4% (inactive); in test [8], -0.65% (inactive).

On to `O=P(O)(O)C(O)C(F)(F)C(F)(F)C(F)(F)C(F)F` (stereo not given), for which the viability in test [1] is 108%; in test [3], 108% (inactive); in test [4], 110% (inactive); in test [5], 92.5% (inactive); in test [6] (setting [9]), 98.1%; in test [6] (setting [10]), 92.5%. In test [2], the Her2 level is 77.5% (inactive). For the same compound, the differential viability (reversal) in test [6] (H69AR cells + 2 uM doxorubicin) was -5.62% (inactive). Moreover, the inhibition was -7.76% (inactive) in test [7] and -6.17% (inactive) in test [8].

Consider `COC(=O)/C=c1/s/c(=C(/C#N)C(=O)N2CCOCC2)n(-c2ccccc2)c1=O`, for which the viability in test [1] is 116%; in test [3] it was 116% (inactive); in test [4], 98.8% (inactive); in test [5] it was 88.8% (inactive); in test [6] (setting [9]), 99.6%; in test [6] (setting [10]), 88.8%. The Her2 level in test [2] is 80.5% (inactive). Also, the differential viability (reversal) in test [6] (H69AR cells + 2 uM doxorubicin) is -10.8% (inactive). Also, the results for the inhibition in test [7] and in test [8] were -7.4% (inactive) and -3.17% (inactive), respectively.

In the case of `COC(=O)c1cc(OC)c(OC)cc1NC(=O)CC1CCCCC1`, the viability is 104% in test [1]; 104% (inactive) in test [3]; 99.3% (inactive) in test [4]; 103% (inactive) in test [5]; 93.6% in test [6] (setting [9]); 103% in test [6] (setting [10]). For the same compound, in test [2], the Her2 level was 96.5% (inactive). In test [6] (H69AR cells + 2 uM doxorubicin), the differential viability (reversal) is 9.91% (inactive). The inhibition in test [7] is 0.79% (inactive); in test [8], -2.9% (inactive).

In the case of `S=C(NCC1CCCO1)n1nnc2ccccc21` (stereo not given), the viability was 121% in test [1]; 121% (inactive) in test [3]; 66.2% (inactive) in test [4]; 74.8% (inactive) in test [5]; 74.1% in test [6] (setting [9]); 74.8% in test [6] (setting [10]). In test [2], the Her2 level is 49% (active). The differential viability (reversal) in test [6] (H69AR cells + 2 uM doxorubicin) was 0.715% (inactive). For the same compound, the inhibition was -1.07% (inactive) in test [7] and -0.95% (inactive) in test [8].

For `CCOc1cc(NC(=O)c2ccco2)c(OCC)cc1NC(=O)COc1ccccc1C`, the viability in test [1] was 67%; in test [3] it was 67% (inactive); in test [4], 60.9% (inactive); in test [5], 7.87% (active); in test [6] (setting [9]), 12.4%; in test [6] (setting [10]), 7.87%. Also, in test [2], the Her2 level was 77.5% (inactive). In test [6] (H69AR cells + 2 uM doxorubicin), the differential viability (reversal) was -4.53% (inactive). Besides, the results for the inhibition in test [7] and in test [8] were -5.6% (inactive) and -6.19% (inactive), respectively.

Take `OC(CN1CCCCC1)Cn1c(C(F)(F)F)nc2ccccc21` (stereo not given): the viability was 85.5% in test [1]; 85.5% (inactive) in test [3]; 105% (inactive) in test [4]; 83.4% (inactive) in test [5]; 86.4% in test [6] (setting [9]); 83.4% in test [6] (setting [10]). In addition, the Her2 level in test [2] was 103% (inactive). Also, the differential viability (reversal) in test [6] (H69AR cells + 2 uM doxorubicin) is -3.04% (inactive). Also, the inhibition in test [7] is 0% (inactive); in test [8], 3.5% (inactive).

Regarding `O=c1[nH]c2cc3c(cc2cc1C(c1nnnn1Cc1ccccc1)N1CCCc2ccccc21)OCO3` (stereo not given), the viability in test [1] was 98.5%; in test [3], 98.5% (inactive); in test [4] it was 79.3% (inactive); in test [5], 61.6% (inactive); in test [6] (setting [9]), 61.8%; in test [6] (setting [10]), 61.6%. In test [2], the Her2 level is 95.5% (inactive). In addition, the differential viability (reversal) in test [6] (H69AR cells + 2 uM doxorubicin) is -0.235% (inactive). In addition, the inhibition in test [7] was -3.73% (inactive); in test [8] it was 4.43% (inactive).

For orientation: viability means a read-out of living cells in per cent, often relative to untreated cells. A word on the inhibition: it is the change of the read-out against control, counted positive when it falls.

These data come from PubChem BioAssay.
